Assay results: PMC11537069 (Structure (London, England : 1993), 2020)

How the values were obtained:
HERC2ZZ = molecular target: T1, HERC2ZZ (Homo sapiens, UniProt O95714); assay: NMR titration; assay type: binding; details: 0.1 mM 15N-labeled HERC2ZZ, 20 mM Tris pH 6.8, 100 mM NaCl, 298K
T1 sequence (O95714 2702-2755): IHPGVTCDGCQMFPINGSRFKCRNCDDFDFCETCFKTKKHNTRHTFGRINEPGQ
Method in brief: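 Human HERC2ZZ (aa 2702-2755, plus an extra C-terminal Trp) was expressed in BL21(DE3) RIL in minimal medium with 15NH4Cl and 0.05 mM ZnCl2, induced with 0.2 mM IPTG for 20 h at 16 °C. The His8-SUMO tag was removed with Ulp1, followed by size exclusion. Sample also held 2-5 mM DTT and 10% D2O.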

HERC2ZZ D2709A = assay: NMR titration; assay type: binding, human; details: 15N-labeled D2709A HERC2ZZ, 20 mM Tris pH 6.8, 100 mM NaCl, 298K; Figures 3G, 3H, S9

Row | exchange regime of CSPs in HERC2ZZ on the NMR timescale (HERC2ZZ) | Compound | CSPs in HERC2ZZ upon addition of free alanine amino acid (HERC2ZZ; 50-fold excess of alanine, Figure S5) | interaction with SUMO1 ligand upon D2709A substitution (NMR titration) (HERC2ZZ D2709A)
1 |  | C[C@H](N)C(=O)O [alanine, reference compound] | no CSPs | 
2 | intermediate exchange regime | SUMO1FL: full-length SUMO1 protein |  | abolished
